Fewer inactive variants are shown than the library holds.
B1: tRNA (parent)
chain: GUUCCGUUGGCGUAAUGGUAACGCGUCUCCCUCCUAAGGAGAAGACUGCGGGUUCGAGUCCCGUACGGAACG

Variants of: B1
Test: yeast fitness relative to wild type (ratio to wild type); higher = fitter; tRNA-Arg(CCU), competitive growth, 37 C, YPD
Method in brief: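 Variants of the tRNA-Arg(CCU) gene, chemically synthesised with a 3% per-site mutation rate at 69 sites, were placed at the native genomic locus in Saccharomyces cerevisiae. The pooled strains were competed in YPD at 37°C for 24 hours in six parallel replicates. Gene amplicons from the start population and from each end population were read by 100-nucleotide paired-end sequencing. Darwinian fitness relative to wild type came from changes in genotype frequencies; genotypes needed ≥ 100 starting reads, and estimates < 0.5 were set to 0.5.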

Compared with GUACCGUUGGCGUAAUGGUAACGCGUCUCCUUCCUAAGGAGAAGACUGCGGGUUCGUGUCCCGUACGGAACG [U3A C31U A57U], GUACCGUUGGCGUAAUGGUAACGCGUCUCGCUUCUAAGGAGAAGACUGCGGGUUCGAGUCCCGUACUGAACG [U3A C30G C33U G67U] is lower in yeast fitness: 0.598 for the first, at most 0.5 for the second.

First: GUACCGUUGGCGUAAUGGUAACGCGUAUCGCUCCUAAGAAGAAGACUGCGGGUUCGAGUCCCGUACGGAACG [U3A C27A C30G G39A]
Second: GUACCGUUGGCGUAAUGGUAACGCGUCUCUCUCCUAAGGAGGAGACUGCGGGUUCGAGUCUCGUACGGAACG [U3A C30U A42G C61U]
The yeast fitness of the first is lower: at most 0.5 for the first, 0.602 for the second.

First: GUACCGUUGGCGUAAUGGUAACGCGUCUCCCUCUUAAGGAGAAGACUGAGGAUUCGAGUCCCGUACGGAACG [U3A C34U C49A G52A]
Second: GUACCGUUGGCGUAAUGGUAACGCGUCUCUCUCCUAAGGAGAAGACUGCGGGUUCGAGACCCGUACGGCACG [U3A C30U U59A A69C]
The yeast fitness of the first is higher: 0.622 for the first, at most 0.5 for the second.

Compared with GUACCGUUGGCGUAAUGGUAACGCGUUUCCCUCCUAAGGAGAAGACUGCGGGUUCGAGUCCCGUACUGAACG [U3A C27U G67U], GUACCGUUGGCGUAAUGGUAACGCGUCUUCCUCCUAAGGAGAAGACUGCGGGUUCGAGUCCCGUACGGAACG [U3A C29U] is higher in yeast fitness: 0.606 for the first, 0.85 for the second.

Compared with GUACCGUUGGCGUAAUGGUAACGCGUCUACCUCCUAAGGAGAAGACUGCGGGUUCGAGUCCCGUACGGAACG [U3A C29A], GUACCGUUGGCGUAAUGGUAACGCGUUUCCCUCCUAAGGAGAAGACUGCGGGUUCGAGUCCCGUACGGAACG [U3A C27U] is higher in yeast fitness: 0.653 for the first, 0.853 for the second.

Going from GUACCGUUGGCGUAAUGGUAACGCGUCUCCUUCCUAAGGCGAAGACUGCGGGUUCGAGUCCCGUACGGAACG [U3A C31U A40C] to GUACCGUUGGCGUAAUGGUAACGCGUGUCCCUCCUAAGGAGAAGACUGCGGGUUCGAGUCCCGUACGGCACG [U3A C27G A69C], the yeast fitness falls from 0.566 to at most 0.5.

Compared with GUACCGUUGGCGUAAUGGUAACGCGUCUCCUUCCUAAGGAGAAGACUGCGGGUUCGAGUCCCGUACGGAUCG [U3A C31U A70U], GUACCGUUGGCGUAAUGGUAACGCGUGUCCCUCCUAAGGAGACGACUGCGGGUUCGAGUCCCGUACGGAACG [U3A C27G A43C] is lower in yeast fitness: 0.688 for the first, at most 0.5 for the second.

GUACCGUUGGCGUAAUGGUAACGCGUGUCCUUUCUAAGGAGCAGACUGCGGGUUCGAGUCCCGUACGGAUCG [U3A C27G C31U C33U A42C A70U] and GUACCGUUGGCGUAAUGGUAACGCGUCUCCCUCAUAAGGAGAAGACUGUGGGUUGGAGUCCCGUACGGAACG [U3A C34A C49U C55G] cannot be ordered by yeast fitness: at most 0.5 for the first, at most 0.5 for the second.

First: GUACCGUUGGCGUAAUGGUAACGCGUCUCACUCCUAAGGAGAAGACUGCGGGUUCGAGUCCCGUACGGAACG [U3A C30A]
Second: GUACCGUUGGCGUAAUGGUAACGCGUCUCGCUCCUAAGGAGAAGACUGCGGGUUCGAGUCCCGUACGGAACG [U3A C30G]
The yeast fitness of the first is higher: 0.834 for the first, 0.598 for the second.

Going from GUACCGUUGGCGUAAUGGUAACGCGUCUCCGUCCUAAGGAGAUGACUGCGGGUUCGAGUCCCGUACGGAACG [U3A C31G A43U] to GUACCGUUGGCGUAAUGGUAACGCGUCUCCCUCCUAAGGAGAAGAAUGCGGGUUCGAGUCCCGUACUGAACG [U3A C46A G67U], the yeast fitness rises from 0.597 to 0.603.

GUACCGUUGGCGUAAUGGUAACGCGUCUCCUUCCGAAGGAGAAGACUGCGGGUUCGAGUCCUGUACGGAACG [U3A C31U U35G C62U] and GUACCGUUGGCGUAAUGGUAACGCGUCUCGCUCCUAAGGAGAAGACUGCGGGUUCGAGUCCCGUAGGGAACG [U3A C30G C66G] cannot be ordered by yeast fitness: at most 0.5 for the first, at most 0.5 for the second.

GUACCGUUGGCGUAAUGGUAACGCGUCUCGCUCCUAAGGAGAAGACUGCGGGUUUGAGUCCCGUACGGAUCG [U3A C30G C55U A70U] and GUACCGUUGGCGUAAUGGUAACGCGUCUCCCUCUUAAGGAGAAGACUGCGGGUUCCAGUCCCGUACGGAACG [U3A C34U G56C] cannot be ordered by yeast fitness: at most 0.5 for the first, at most 0.5 for the second.

First: GUACCGUUGGCGUAAUGGUAACGCGUCUCCGUCCUAAGGAGAAGACUGCGGGUUCGAGUCCCGUACUGAACG [U3A C31G G67U]
Second: GUACCGUUGGCGUAAUGGUAACGCGUCUCGCUCCUAAGGAGAAGGGUGCGGCUUCGAGUCCCGUACGCAACG [U3A C30G A45G C46G G52C G68C]
The yeast fitness of the first is higher: 0.542 for the first, at most 0.5 for the second.

Going from GUACCGUUGGCGUAAUGGUAACGCGUCUCCCUUCUAAGGAGAAGUCUGCGGGUUCGAGUCCCGUACGGAACG [U3A C33U A45U] to GUACCGUUGGCGUAAUGGUAACGCGUCUCCGUCCUAAGGUUAAGACUGCGGGUUCGAGUCCCGUACGGAACG [U3A C31G A40U G41U], the yeast fitness falls from 0.834 to at most 0.5.

GUACCGUUGGCGUAAUGGUAACGCGUGUCCUUUCUAAGGAGCAGACUGCGGGUUCGAGUCCCGUAUGGACCG [U3A C27G C31U C33U A42C C66U A70C] and GUACCGUUGGCGUAAUGGUAACGCGUUUCCCUCCUAUGGAGAAGACUGCGGGUUCGAGUCCCGUACGGCACG [U3A C27U A37U A69C] cannot be ordered by yeast fitness: at most 0.5 for the first, at most 0.5 for the second.

First: GUACCGUUGGCGUAAUGGUAACGCGUCUCCCUUCUAAGGAGAAGACUGCGGGUUCGAGUCCCGUACGGAACG [U3A C33U]
Second: GUACCGUUGGCGUAAUGGUAACGCGUCUCGCUCCUAAGGAGAAGACUGCGGGUUCGAGUCCCGUACGAAACG [U3A C30G G68A]
The yeast fitness of the first is higher: 0.791 for the first, at most 0.5 for the second.

First: GUACCGUUGGCGUAAUGGUAACGCGUCUCCCUCUUAAGGAGAAGACUGCGGGUUCGAGUCCCGUACGGAACG [U3A C34U]
Second: GUACCGUUGGCGUAAUGGUAACGCGUCUCUCUCCUAAGGAGAAGACUGCGGGUUCAAGUCCCGUACGGAACG [U3A C30U G56A]
The yeast fitness of the first is higher: 0.735 for the first, at most 0.5 for the second.

Compared with GUACCGUUGGCGUAAUGGUAACGCGUCUCCCUCCUAAGGAGAAGAAUGCGGGUUCGAGUCCCGUACGGCACG [U3A C46A A69C], GUACCGUUGGCGUAAUGGUAACGCGUAUCCCUCCUAAGGAGAAGACUGCGGGUUCGAGUCCCGUACGGUACG [U3A C27A A69U] is lower in yeast fitness: 0.997 for the first, 0.627 for the second.

Going from GUACCGUUGGCGUAAUGGUAACGCGUCUCUCUCCUAAGGAGAAGACUGCGGGUUCGAGUCCCGUACAGAACG [U3A C30U G67A] to GUACCGUUGGCGUAAUGGUAACGCGUCUCCUUCCUAAGGCGAAGACUGCGGGUUCGAGUCCCGUACGGAGCG [U3A C31U A40C A70G], the yeast fitness falls from 0.553 to at most 0.5.
